Source: PubChem
TAAR1 antag: human TAAR1 antagonists, primary screen, Fluo-8 calcium fluorescence, CHO RD-HGA16 cells. antagonist. inhibition, % at 3 µM. 360,000 compounds, 1.5% hits;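 active = inhibition above a per-plate cutoff, the mean inhibition of test compounds on that plate plus 3 SD, cut at about 49% in these data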;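 also: 0% = DMSO plus EC80 beta-PEA response and 100% = DMSO alone without agonist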
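Material: CHO RD-HGA16 cells bearing hTAAR1; compound dosing: one-point dosing, 3 µM nominal final; schedule: dye loading 75 min at 37 °C, then 30 min room temperature; measured by: calcium fluorescence with Fluo-8; control set: vehicle and agonist controls; replication: n of 1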
GPR7 antagonist: GPR7 receptor antagonists, primary screen, cell-based, fluorescence, single concentration. inhibition, % at 4.4 µM. GPR7-expressing cells, fluorescence antagonist assay. 290,000 compounds, 1.1% hits. Neuropeptides B/W receptor type 1 (Homo sapiens), P48145; in the data active = inhibition above about 16%, passing the limit was not always enough;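 also: cells stimulated with the agonist NPW; 0% = agonist with vehicle and 100% = vehicle without agonist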
OX1R antag-1: OX1R (HCRTR1) antagonists, primary screen, fluorescence, CHO/OX1R cells, Fluo-8 calcium, orexin A | Orexin/Hypocretin receptor type 1 (Homo sapiens), O43613 | Fluo-8 calcium fluorescence | inhibition, % at 5 µM | 330,000 compounds, 0.43% hits;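 active = inhibition above its plate's threshold, mean inhibition of all tested compounds on the plate plus 3 SD, cut at about 37% in these data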;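 also: 0% = orexin A challenge wells and 100% = SB-334867-A antagonist wells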
Target sequence (O43613 whole entry, looked up): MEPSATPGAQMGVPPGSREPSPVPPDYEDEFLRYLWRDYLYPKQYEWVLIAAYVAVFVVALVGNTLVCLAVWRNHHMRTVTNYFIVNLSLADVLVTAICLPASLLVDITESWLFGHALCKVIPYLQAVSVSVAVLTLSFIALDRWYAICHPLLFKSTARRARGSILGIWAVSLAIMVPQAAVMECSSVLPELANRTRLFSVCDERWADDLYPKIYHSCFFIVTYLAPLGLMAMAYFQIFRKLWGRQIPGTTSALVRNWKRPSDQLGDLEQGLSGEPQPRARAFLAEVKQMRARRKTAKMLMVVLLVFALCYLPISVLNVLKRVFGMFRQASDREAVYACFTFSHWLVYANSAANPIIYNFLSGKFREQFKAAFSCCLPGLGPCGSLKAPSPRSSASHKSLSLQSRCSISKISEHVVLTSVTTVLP
OX1R antag-2: antagonists of human orexin 1 receptor (OX1R); Orexin/Hypocretin receptor type 1 (Homo sapiens), O43613; OX1R-expressing cells, FRET antagonist read-out; inhibition, % at 6.6 µM; 330,000 compounds, 1.8% hits; in the data active = inhibition mostly above about 38%, no sharp cut-off; inactive = mostly below about 40%;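 also: 0% = agonist challenge alone and 100% = reference antagonist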
CHO parental Ca: ATP-evoked calcium signal inhibitors, parental CHO, primary screen, counter-screen for OX1R antagonist project, cell-based, fluorescence, Fluo-8 calcium dye; inhibition, % at 5.6 µM; AID 463079, 2010; parental CHO-K1, ATP-induced calcium, Fluo-8 fluorescence; 330,000 compounds, 0.63% hits;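 active = inhibition above that plate's mean sample inhibition plus 3 SD, cut at about 26% in these data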;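 also: 0% = ATP-challenged DMSO wells and 100% = DMSO wells without ATP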
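material = parental CHO cells | also added = ATP as calcium-mobilizing challenge | dosing = single point at 5.6 µM | detection = intracellular calcium via Fluo-8 no-wash fluorescent dye | read-out = % inhibition | benchmarks = low control ATP plus DMSO, high control DMSO only | repeats = one well per compound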
TAAR1 agonist: human TAAR1 agonists, primary screen, Fluo-8 calcium fluorescence, CHO RD-HGA16 cells | vehicle wells 0%, saturating PEA agonist 100% | activation, % at 3 µM | Trace amine-associated receptor 1 (Homo sapiens), Q96RJ0 | 360,000 compounds, 0.99% hits;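 active = activation above the mean activation of all test compounds in the run plus 3 SD, cut at about 38% in these data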
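System: CHO RD-HGA16 cells carrying human TAAR1 plus Gα16; Incubation: 17-24 h seeding, 75 min 37 °C dye, 30 min RT; Measured by: Fluo-8 fluorescence, 5 s baseline then 140 s kinetic read; Control set: DMSO and PEA EC100; Replication: single well for each compound.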
TAAR1 ag conf: human TAAR1 agonists, retest of hits, confirmation, Fluo-8 calcium fluorescence, CHO RD-HGA16 cells; shares compounds with TAAR1 agonist; scaled: DMSO 0%, maximal phenethylamine 100%; activation, % at 3 µM; 2,400 compounds, 82% hits;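 active = activation above a cutoff set at the run's mean compound activation plus 3 SD, cut at about 39% in these data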
Ga16 ag counter: nonselective calcium mobilization agonists, CHO-Ga16 cells, counter-screen for hTAAR1 agonist project, cell-based, fluorescence, CHO-Ga16 parental line. Fluo-8 calcium fluorescence; normalized to maximal ATP response, DMSO zero. shares compounds with TAAR1 agonist. activation, % at 3 µM. AID 651787, 2012. 2,400 compounds, 50% hits;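 active = activation above the run cutoff, the mean activation over all tested wells plus 3 SD, cut at about 12% in these data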;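 also: 0% = DMSO wells and 100% = maximal ATP response on the peak over basal ratio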
TAAR1 desens: TAAR1 desensitization by agonist hits, confirmation, counter-screen for TAAR1 agonist project, cell-based, fluorescence, tachyphylaxis; shares compounds with TAAR1 agonist; CHO RD-HGA16 hTAAR1, Fluo-8 calcium, beta-PEA response inhibition; inhibition, % at 3 µM; 2,400 compounds, 46% hits;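 active = inhibition above the run cutoff, the mean inhibition of all test compounds plus 3 SD, cut at about 49% in these data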;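 also: beta-PEA stimulus applied at its EC80; loss of beta-PEA calcium signal after compound pretreatment read as receptor desensitization; 0% = DMSO with beta-PEA at EC80 and 100% = DMSO alone without agonist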
Ga16 nonsel ant: inhibition of ATP-evoked calcium response in CHO-Ga16 cells, counter-screen for TAAR1 agonist project, cell-based, fluorescence | shares compounds with TAAR1 agonist | CHO-Ga16 ATP-induced calcium, Fluo-8 fluorescence | inhibition, % at 3 µM | 2,400 compounds, 39% hits;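 active = inhibition above the plate's mean compound inhibition plus 3 SD, computed per plate, cut at about 22% in these data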;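 also: 0% = EC80 ATP with DMSO and 100% = DMSO wells without ATP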
* hit, by the source's call; nt = no result shown. Hits are enriched below; roughly 4.6% of the tested compounds scored in any of these assays.

SMILES	TAAR1 antag	GPR7 antagonist	OX1R antag-1	OX1R antag-2	CHO parental Ca	TAAR1 agonist	TAAR1 ag conf	Ga16 ag counter	TAAR1 desens	Ga16 nonsel ant
Nc1cc(OC(=O)c2c(F)cccc2Cl)nn1S(=O)(=O)c1ccccc1	-7	1	-5	36	8	54*	51*	22*	10	18
COc1ccc(Oc2ncccc2NC(=O)c2cccc(C)c2C)cc1	7	-21	-25	3	-25	2	nt	nt	nt	nt
CCOC(=O)c1sc2c(c1C)C(c1cccs1)C1=C(CCCC1=O)N2 (centres undefined)	45	4	21	22	-10	68*	46*	16*	25	15
C=C(C)CN(CC)C(=O)COc1ccc(S(=O)(=O)Nc2ccc(OC)cc2)cc1	14	8	2	9	-4	63*	59*	30*	23	22*
O=C(C=C(O)c1ccc(Cl)cc1)C(=O)NNC(=O)C(O)(c1ccccc1)c1ccccc1	5	nt	nt	nt	nt	2	nt	nt	nt	nt
Cc1ccc(S(=O)(=O)N2CCN(Cc3cc(C(C)C)ccc3O)CC2)cc1	25	2	-40	23	-18	8	nt	nt	nt	nt
COc1ccccc1NC(=O)C(=O)NCC1CCCN1S(=O)(=O)c1cccs1 (centres undefined)	-18	nt	-22	51	-28	5	nt	nt	nt	nt
O=C(NCc1ccco1)c1sc(=S)n2c1[nH]c(=O)c1ccccc12	36	7	8	50*	-6	75*	38*	23*	15	17
Fc1cccc2sc(Nc3nc4cc5c(cc4s3)OCCO5)nc12	12	-14	25	48	-13	12	nt	nt	nt	nt
Cn1cccc1/C=C1\CCC/C(=C\c2cccn2C)C1=O	88*	-7	93*	25	70*	165*	33	36*	36	46*
N#C/C(=C\c1cccs1)C(=O)c1ccccc1Cl	54*	-22	10	1	2	59*	53*	33*	72*	59*
O=c1oc2ccccc2c(NCc2ccccc2F)c1[N+](=O)[O-]	0	-9	-8	56	-7	5	nt	nt	nt	nt
CCOc1cc2c(C#N)c(N3CCNCC3)nc(N)c2c(N)n1	54*	-6	-24	20	-14	61*	83*	3	81*	12
O=C(O)c1ccc(-c2ccc(/C=N/Nc3ccc([N+](=O)[O-])cc3)o2)cc1	82*	-7	77*	-1	64*	131*	86*	66*	88*	70*
O=C(O)c1ccc(S(=O)(=O)N2CCCCCCC2)cc1	-5	nt	nt	nt	nt	1	nt	nt	nt	nt
COc1cc(/C=C2/C(=O)c3cccc([N+](=O)[O-])c3C2=O)c(Br)cc1O	26	-6	-2	24	-12	50*	37	28*	42	46*
Nc1cc(=O)[nH]c(SCC(=O)N2CCc3ccccc3C2)n1	75*	-2	-10	6	-8	80*	89*	5	43	7
Cc1ccccc1C(=O)N[C@@H](Cc1cccnc1)C(=O)N1CCC[C@H]1C(=O)NCCc1ccccc1Cl	48	nt	nt	nt	nt	41*	84*	19*	84*	4
Cc1onc(-c2c(F)cccc2Cl)c1C(=O)NCCc1ccncc1	-11	-5	-13	16	-11	2	nt	nt	nt	nt
COc1ccc(-c2cc(-c3nnc(COC(=O)c4ccc(O)cc4)o3)c3ccccc3n2)cc1OC	48	1	-12	13	-8	16	nt	nt	nt	nt
O=C(O)C1C2C=CC(C2)C1C(=O)NCCc1ccccc1 (centres undefined)	92*	-11	-3	11	-7	84*	96*	2	94*	2
Cc1occc1C(=O)N1CCCC(N2CCN(c3cccc(Cl)c3)CC2)C1 (centres undefined)	-18	-9	-24	19	-18	0	nt	nt	nt	nt
O=C1CN(C(=O)COC(=O)/C=C/c2ccc(OC(F)F)cc2)c2ccccc2N1	6	6	17	24	12	1	nt	nt	nt	nt
Cc1cc(C)cc(-n2c(C)cc(/C=N/NC(=O)CSc3ncccn3)c2C)c1	27	-4	-10	4	-18	45*	50*	32*	55*	33*
COc1cc(CN2C[C@@H](CO)O[C@@H](n3cnc4c(NCCN(C)C)ncnc43)C2)cc(OC)c1OC	-15	nt	nt	nt	nt	2	nt	nt	nt	nt
O=C(NC1CCCCC1)C(=S)NCCc1ccccc1	33	-14	-25	14	-16	58*	76*	2	62*	20
COc1ccc(CN2CCC(N3CC(C)OC(C)C3)CC2)c(OC)c1OC (centres undefined)	-20	3	-9	7	-8	6	nt	nt	nt	nt
CCOC(=O)c1c(C)[nH]c(C)c1S(=O)(=O)NCCc1sccc1C	24	2	-27	26	-26	54*	27	1	42	8
CCCOc1ccc(C(=O)NC(=S)NNC(=O)c2c(-c3ccccc3)noc2C)cc1	108*	-9	70*	-3	39*	176*	141*	108*	101*	94*
C[C@H]1CN([C@@H](C)CO)C(=O)CCCn2cc(nn2)CO[C@@H]1CN(C)C(=O)Nc1ccc(F)cc1	6	nt	nt	nt	nt	0	nt	nt	nt	nt
